Only some compounds are listed: those with a hit (about 5.3% of all), similar ones and a draw of the others.
T cruzi repl = T. cruzi replication inhibition | AID 1885 | actives 1.4% (n = 300,000) | T. cruzi beta-gal in NIH3T3, luminescence, 90 h | inhibition, % (no concentration beside the values);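 active means mean inhibition across valid replicates above about 55%, limit read from the data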;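 further: signal also drops with host cell toxicity which is not excluded here; higher percent means less beta-gal luminescence so fewer parasites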
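Assay system: NIH/3T3 host cells with β-galactosidase reporter T. cruzi; input: 5,000 host fibroblasts per well; compound: single 50 nL compound addition per well in DMSO; timing: ≥90 h infection period, 3 h prior cell attachment; measured by: GalScreen β-gal luminescence, detergent lysis, 60 min; evaluation: percent inhibition of parasite-derived β-gal signal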
Calb FLC = C. albicans growth modulation with fluconazole. C. albicans CaCi-2 + fluconazole, Alamar Blue growth, 48 h. growth inhibition, % (test concentration not listed). actives 0.57% (n = 300,000);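 active means growth inhibition above about 58% in most replicates, limit read from the data, passing the limit was not always enough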;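 further: all wells also contain fluconazole at 8 µg/ml as a sub-toxic cotreatment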
NLRP3 yeast inh = blocks the NALP3 inflammasome reconstituted in yeast; Yeast reconstituted NLRP3/ASC/caspase-1, beta-gal luminescence, 24 h; inhibition, % at 10 µM; actives 0.39% (n = 330,000);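 active means inhibition of 50% or more; inactive means inhibition below 50%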
CSC inhib = blocks cancer stem cells; actives 1.1% (n = 300,000); cancer stem cell-like cells viability, luminescence; inhibition, % at 7.5 µM; in the data active means inhibition above about 75%; tested in HMLE shEcad cells
Beta apoptosis = beta cell apoptosis inhibition | actives 0.8% (n = 300,000) | protection from apoptosis, % (no concentration beside the values) | INS-1E cytokine-induced death, ATP luminescence, 48 h; percent of positive-control rescue, neutral wells zero;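 active means Every replicate reaches about 75%, or at least half do and their mean reaches it too, limit read from the data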;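 further: higher means more ATP so stronger rescue from cytokine killing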
Mdm2-MdmX inh = disrupts the human Mdm2-MdmX interaction | SaOS-2 split-luciferase Mdm2/MdmX complementation, luminescence | inhibition, % at 8 µM | actives 3% (n = 330,000);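 active means inhibition of at least 50% at 8 µM in the primary screen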
Target sequence (O15151 whole entry, looked up): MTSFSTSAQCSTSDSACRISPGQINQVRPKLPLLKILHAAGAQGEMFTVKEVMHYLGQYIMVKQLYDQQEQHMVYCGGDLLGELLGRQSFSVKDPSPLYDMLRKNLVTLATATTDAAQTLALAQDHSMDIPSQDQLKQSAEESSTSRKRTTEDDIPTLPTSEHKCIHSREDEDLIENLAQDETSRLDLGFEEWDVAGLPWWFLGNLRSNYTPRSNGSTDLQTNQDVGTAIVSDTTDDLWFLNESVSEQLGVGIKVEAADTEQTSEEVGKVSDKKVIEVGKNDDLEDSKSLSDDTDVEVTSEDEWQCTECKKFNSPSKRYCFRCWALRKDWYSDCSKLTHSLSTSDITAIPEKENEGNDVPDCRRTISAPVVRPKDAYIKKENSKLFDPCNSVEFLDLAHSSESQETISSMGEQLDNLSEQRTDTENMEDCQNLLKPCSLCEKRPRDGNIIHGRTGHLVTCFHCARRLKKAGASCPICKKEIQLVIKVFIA
Target sequence (Q00987 whole entry, looked up): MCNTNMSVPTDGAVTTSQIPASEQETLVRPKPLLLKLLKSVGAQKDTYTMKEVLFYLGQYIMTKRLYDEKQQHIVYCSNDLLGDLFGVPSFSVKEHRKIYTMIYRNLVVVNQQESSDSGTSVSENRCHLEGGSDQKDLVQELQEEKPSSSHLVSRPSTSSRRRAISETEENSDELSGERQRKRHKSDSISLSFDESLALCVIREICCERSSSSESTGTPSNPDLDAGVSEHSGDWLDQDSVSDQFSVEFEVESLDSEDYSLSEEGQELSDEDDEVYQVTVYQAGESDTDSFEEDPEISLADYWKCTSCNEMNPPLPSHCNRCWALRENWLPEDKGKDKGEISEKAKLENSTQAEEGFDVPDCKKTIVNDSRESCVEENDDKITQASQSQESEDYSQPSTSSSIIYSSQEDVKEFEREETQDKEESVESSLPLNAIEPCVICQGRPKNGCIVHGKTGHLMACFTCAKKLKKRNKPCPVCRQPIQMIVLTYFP
Mdm2 MdmX conf = confirmation of human Mdm2/MdmX interaction inhibitors. shares compounds with Mdm2-MdmX inh. Mdm2-MdmX binding, luminescent assay. inhibition, % at 8 µM. actives 55% (n = 10,000). AID 489028; in the data active means inhibition above about 40%
Full FLuc ctr = counter-screen for Mdm2/MdmX inhibitors: full-length luciferase; inhibition, % at 8 µM; actives 77% (n = 6,200); shares compounds with Mdm2-MdmX inh; SaOS-2 full-length luciferase counterscreen, luminescence;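 active means mean inhibition at 8 µM reaching about 37%, which flags the compound as non-specific, limit read from the data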;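 further: p53-null SaOS-2 cells with luciferase driven by a doxycycline-inducible promoter; compound on cells about two nights before reading with doxycycline added after day one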
Hits are given with their value; 0 = inactive; ? = inconclusive; - = no result given.

SMILES	T cruzi repl	Calb FLC	NLRP3 yeast inh	CSC inhib	Beta apoptosis	Mdm2-MdmX inh	Mdm2 MdmX conf	others
CCN(CC)C(=O)[C@H]1CC(CC(=O)NCC23CC4CC(CC(C4)C2)C3)C(=O)N2CCc3c([nH]c4ccc(OC)cc34)[C@]12C (some centres undefined)	-	-	-	-	-	64.5	0
C[C@@]12C(=O)Nc3ccc(F)cc3C(=O)N1[C@H]1c3cc(Br)ccc3OC[C@@H]1[C@@H]2c1ccccc1	-	-	0	0	0	0	-
C#CCOCCOCCOCCNc1nc(N2CCN(C(=O)[C@H](CCCCN)n3cc([C@@H](N)[C@H](C)CC)nn3)CC2)nc(N2CCN(C(=O)[C@H](CCC(=O)O)n3cc([C@@H](N)CCSC)nn3)CC2)n1	-	-	0	-	0	0	-
Cc1cccc2sc(N(CCCN(C)C)C(=O)CCc3ccccc3)nc12	62	0	0	0	0	60	0
COc1ccccc1N1CCN(S(=O)(=O)CCNC(=O)c2cc(=O)c3ccccc3o2)CC1	0	0	0	0	0	0	-
N#Cc1c(SCC(=O)Nc2nccs2)nc2c(c1-c1ccco1)CCCC2	0	0	0	-	0	51	0
COc1ccc(-c2nc(CN3CCN(Cc4ccccc4)CC3)c(C)o2)cc1	?	0	0	0	0	0	-
Cc1cccc(NC(=O)C2CCN(S(=O)(=O)c3ccc4c(c3)NC(=O)CO4)CC2)c1C	0	0	0	0	0	0	-
COC(=O)c1ccc(NC(=O)Cn2nc(C)c3ccccc3c2=O)cc1	0	0	0	-	-	0	-
CN(C)S(=O)(=O)c1ccc(N2CCCC2)c(C(=O)NCC2COc3ccccc3O2)c1 (centres undefined)	0	0	0	0	-	0	-
N#Cc1c(C(F)(F)F)cc(-c2ccccc2)nc1SCC(=O)Nc1sc2c(c1C#N)CCC2	0	0	0	0	0	72	64	Full FLuc ctr=55
O=c1c(Cl)cc(Cl)nn1-c1ccccc1	0	0	0	0	0	54.7	0
COC(=O)CNC(=O)COC(=O)/C=C/c1ccc2ccccc2n1	0	0	0	0	0	0	-
Cc1ccc(S(=O)(=O)Nc2cccc(-c3ccc4nnc(C)n4n3)c2)s1	0	0	0	-	0	65	0
N=c1n(Cc2ccc(Cl)cc2)c2ccccc2n1CC(O)COc1ccccc1 (centres undefined)	0	0	0	0	0	88	0	Full FLuc ctr=88
O=C(CN1CCCc2ccccc21)N/N=C/c1c(O)ccc2ccccc12	0	84.7	0	?	0	81.3	91.0	Full FLuc ctr=0
COc1ccc(CC(=O)Nc2ccc(-c3nc4cc(C)ccc4o3)c(O)c2)cc1OC	0	0	0	0	0	92	47	Full FLuc ctr=115
N#Cc1c(NCc2ccccc2)ccnc1NCc1cccnc1	0	0	0	0	0	0	-
Cn1ncc2c(Nc3cccc(Cl)c3)nc(Nc3cccc(Cl)c3)nc21	0	0	0	115	0	50	0
O=C(CCl)N(C1CCCC1)C1CCS(=O)(=O)C1 (centres undefined)	0	0	0	0	0	87	72	Full FLuc ctr=55
COc1cccc(CN(C)C(=O)c2cc(-c3cccs3)nc3ccccc23)c1	0	0	0	0	0	58.2	42.6	Full FLuc ctr=60.9
CCn1c(N2CCN(CC(=O)c3c(C)n(C)c4ccccc34)CC2)nc2c1c(=O)[nH]c(=O)n2C	0	0	0	0	0	0	-
COc1ccc(OCC(O)CNC(C)c2ccccc2)cc1 (centres undefined)	0	0	0	0	0	0	-
Cc1nn(-c2ccccc2Cl)c2sc(C(=O)Nc3nnc(C4CC4)s3)cc12	0	0	0	0	0	74	0
CC(CCc1ccccc1)NC(=O)c1ccccc1Cl (centres undefined)	0	0	0	0	0	0	-
SMILES	T cruzi repl	Calb FLC	NLRP3 yeast inh	CSC inhib	Beta apoptosis	Mdm2-MdmX inh	Mdm2 MdmX conf	others
CCn1c(-c2ccccc2)c(C(=O)CCl)c2ccccc21	61	0	0	0	?	98	0
CC(=O)Nc1ccc(NC(=O)COc2ccc(-c3ccc(C#N)cc3)cc2)cc1	0	-	0	0	0	0	-
COc1cccc(/C=C/C(=O)Nc2ccc(OC)nc2)c1	0	0	0	-	0	0	-
CCCCC(=NCCc1c(C)[nH]c2ccc(OC)cc12)C1=C(O)CC(c2ccccc2)CC1=O (centres undefined)	0	0	0	0	0	60	54	Full FLuc ctr=66
COc1ccc([C@@H]2[C@@H]3C(=O)N(C(C)(C)C)C(=O)[C@@H]3[C@]3(Cc4ccccc4)C(=O)N(c4ccc(Br)cc4)C(=O)N23)cc1	0	0	0	0	0	63	71	Full FLuc ctr=0
CCOc1ccc(NC(=O)CSc2nc3cccnc3n2CC)cc1	0	0	-	-	-	-	-
O=C(CCN1C(=O)/C(=C/c2ccccc2Cl)SC1=S)Nc1ccccn1	0	0	0	0	0	0	-
CC(/C=N/NC(=O)c1cc(-c2ccncc2)nc2ccccc12)=C\c1ccco1	0	0	0	-	0	63	62	Full FLuc ctr=97
Cc1nc2sc(C(N)=O)c(N)c2c(C)c1CC(=O)c1ccccc1	0	0	0	0	0	57.5	62.2	Full FLuc ctr=0
COc1cc(/C=C2/CC/C(=C/c3ccc(O)c(OC)c3)C2=O)ccc1O	0	0	0	0	0	0	-
COC(=O)Cn1c2ccccc2c2nc(C)sc21	0	0	0	0	0	0	-
COc1ccccc1NS(=O)(=O)c1ccc2c(c1)NC(=O)CC(=O)N2	0	0	0	0	0	0	-
O=C(N/N=C/c1ccc[nH]1)c1cc2ccccc2cc1O	0	?	0	-	0	0	-
COc1cc(/C=C(\C#N)c2nc(-c3cc4ccccc4oc3=O)cs2)ccc1O	0	0	0	0	0	58.1	0
COc1ccc2oc(C(=O)NC3CCCCC3)c(C)c2c1	0	0	0	0	-	0	-
S=C(NCCSCc1ccc(Cl)cc1Cl)Nc1ccccc1	0	0	0	0	0	0	-
CCOc1ccc(C(=O)Nc2ccc3nc(N4CCN(CC)CC4)cc(C)c3c2)cc1	0	0	0	0	0	55	0	Full FLuc ctr=60
O=C(CCC(=O)Nc1ccccc1)NNS(=O)(=O)c1ccccc1[N+](=O)[O-]	0	0	0	0	0	0	-
CCOc1cc(CNCC(C)C)cc(Cl)c1OCc1ccccc1	0	0	0	-	0	0	-
O=C(Nc1ccc(Cl)c(Cl)c1)Nc1cc(S(=O)(=O)N2CCOCC2)ccc1N1CCCC1	0	0	0	0	0	53	0
c1ccc(CSc2nnnn2-c2ccc3c(c2)OCCO3)nc1	0	0	0	0	0	0	-
N#Cc1c2ccc(O)cc2n2ccccc12	65	0	0	0	0	76	73	Full FLuc ctr=0
CCN(CC)S(=O)(=O)c1cccc(NC(=O)COC(=O)CCC(=O)c2cccs2)c1	0	0	0	0	0	0	-
O=C(Nc1ccccc1)c1nc[nH]c1C(=O)NCCNC(=O)c1[nH]cnc1C(=O)Nc1ccccc1	-	-	0	0	0	0	-

Source: PubChem BioAssay (several laboratories)
